Results published in ChEMBL document CHEMBL1149042, “Antihypertensive activity of 6-O-galloyl-D-glucose, a phenolic glycoside from Sapium sebiferum” (1994).
Activity calls are given as the source filed them. The calls are words filed in the database; no cut-off is given here.

Assays:
[1] = system: Rattus norvegicus; experiment: Antihypertensive activity in iv dosed SHR rat assessed as reduction in pentobarbitol-induced increase in blood pressure; assay type: functional, organism-based
[2] = system: Rattus norvegicus; experiment: Antihypertensive activity in SHR rat assessed as changes in tail arterial mean blood pressure at 1 mg/kg, iv; assay type: functional, Artery
How it was run: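 Conscious SHR (250–280 g) with systemic pressure above 180 mm Hg, given a single bolus in Locke-Ringer solution into the cannulated femoral vein over 20 sec. Tail arterial mean pressure was taken by indirect tail-cuff with a photoelectric pulse sensor at 28 ± 1° without pre-warming, at 10-min intervals. Controls received vehicle.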

[3] = system: Rattus norvegicus; experiment: Antihypertensive activity in SHR rat assessed as changes in tail arterial mean blood pressure at 5 mg/kg, iv; assay type: functional, Artery
How it was run: (§1)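 SHR rats (250–280 g) with systemic pressure above 180 mm Hg were used. Compound in Locke-Ringer solution was given as a single iv bolus over 20 sec into a cannulated femoral vein. Pressure was read by indirect tail-cuff with a photoelectric pulse sensor at 28 °C without pre-warming, every 10 min, versus pre-dose control. Controls received vehicle. Activity required a significant fall lasting at least 30 min.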

[4] = system: Rattus norvegicus; experiment: Antihypertensive activity in iv dosed SHR rat assessed as changes in tail arterial mean blood pressure relative to control; assay type: functional, organism-based; settings: Artery; how it was run: as §1
[5] = system: Rattus norvegicus; experiment: Antihypertensive activity in SHR rat assessed as reversible inhibition of pentobarbitol-induced increase in blood pressure at 20 mg/kg after 2 hrs; assay type: functional, organism-based; set-up: dose 20 mg/kg; how it was run: as §1
[6] = system: Rattus norvegicus; experiment: Antihypertensive activity in SHR rat assessed as reduction in pentobarbitol-induced increase in blood pressure at 0.1 mg/kg, iv; assay type: functional; how it was run: as §1
[7] = system: Rattus norvegicus; experiment: Inhibition of noradrenaline release in adrenalectomized anesthetized SHR rat plasma at 10 mg/kg, iv after 20 mins; assay type: functional
How it was run: (§2)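 Plasma was sampled 20 min after a single iv bolus in anaesthetized adrenalectomized rats (bilateral, dorsal approach under ether, 24 h recovery) or sham-operated SHR. Blood (2 ml) came from the optic sinus under ether and was spun at 5,000 × g for 10 min at 4°. Plasma (200 μl) received 20 ng DHBA internal standard and was adsorbed onto alumina with 30 min shaking. Vehicle-treated rats were controls, n=8, mean ± S.D.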

[8] = system: Rattus norvegicus; experiment: Antihypertensive activity in adrenalectomized anesthetized SHR rat assessed as reduction of mean blood pressure at 1 mg/kg, iv; assay type: functional
How it was run: (§3)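 Anaesthetized SHR given a single iv bolus. For adrenalectomized rats, bilateral adrenalectomy was done by dorsal approach under ether, with 24 h recovery before use. Sham-operated rats served as controls. Mean arterial pressure was recorded against vehicle-treated controls. Values are mean ± S.D. of 8 animals, and significance was tested by Dunnett's t-test.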

[9] = system: Rattus norvegicus; experiment: Vasorelaxation activity in anesthetized normotensive rat assessed as reduction of Bay-K 8644-induced mean arterial blood pressure at 10 mg/kg, iv after 20 mins
[10] = system: Rattus norvegicus; experiment: Inhibition of noradrenaline release in sham operated anesthetized SHR rat plasma at 5 mg/kg, iv after 20 mins; assay type: functional; how it was run: as §2
[11] = system: Rattus norvegicus; experiment: Inhibition of noradrenaline release in adrenalectomized anesthetized SHR rat plasma at 5 mg/kg, iv after 20 mins; assay type: functional; how it was run: as §2
[12] = system: Rattus norvegicus; experiment: Antihypertensive activity in sham operated anesthetized SHR rat assessed as reduction of mean blood pressure at 5 mg/kg, iv; assay type: functional; how it was run: as §3
[13] = system: Rattus norvegicus; experiment: Vasorelaxation activity in anesthetized normotensive rat assessed as reduction of Bay-K 8644-induced mean arterial blood pressure at 15 mg/kg, iv after 20 mins
[14] = system: Rattus norvegicus; experiment: Vasorelaxation activity in SHR rat assessed as reduction of Bay-K 8644-induced mean arterial blood pressure at 5 mg/kg, iv after 20 mins; assay type: functional
[15] = system: Rattus norvegicus; experiment: Inhibition of noradrenaline release in adrenalectomized anesthetized SHR rat plasma at 15 mg/kg, iv after 20 mins; assay type: functional; how it was run: as §2
[16] = system: Rattus norvegicus; experiment: Antihypertensive activity in sham operated anesthetized SHR rat assessed as reduction of mean blood pressure at 10 mg/kg, iv; assay type: functional; how it was run: as §3
[17] = system: Rattus norvegicus; experiment: Antihypertensive activity in sham operated anesthetized SHR rat assessed as reduction of mean blood pressure at 1 mg/kg, iv; assay type: functional; how it was run: as §3
[18] = system: Rattus norvegicus; experiment: Antihypertensive activity in adrenalectomized anesthetized SHR rat assessed as reduction of mean blood pressure at 5 mg/kg, iv; assay type: functional; how it was run: as §3
[19] = system: Rattus norvegicus; experiment: Inhibition of noradrenaline release in sham operated anesthetized SHR rat plasma at 10 mg/kg, iv after 20 mins; assay type: functional; how it was run: as §2
[20] = system: Rattus norvegicus; experiment: Inhibition of noradrenaline release in sham operated anesthetized SHR rat plasma at 15 mg/kg, iv after 20 mins; assay type: functional; how it was run: as §2
[21] = system: Rattus norvegicus; experiment: Inhibition of noradrenaline release in sham operated anesthetized SHR rat plasma at 1 mg/kg, iv after 20 mins; assay type: functional; how it was run: as §2
[22] = system: Rattus norvegicus; experiment: Vasorelaxation activity in SHR rat assessed as reduction of methoxamine-induced mean arterial blood pressure at 15 mg/kg, iv after 20 mins; assay type: functional
[23] = system: Rattus norvegicus; experiment: Vasorelaxation activity in SHR rat assessed as reduction of methoxamine-induced mean arterial blood pressure at 10 mg/kg, iv after 20 mins; assay type: functional
[24] = system: Rattus norvegicus; experiment: Antihypertensive activity in adrenalectomized anesthetized SHR rat assessed as reduction of mean blood pressure at 10 mg/kg, iv; assay type: functional; how it was run: as §3
[25] = system: Rattus norvegicus; experiment: Antihypertensive activity in sham operated anesthetized SHR rat assessed as reduction of mean blood pressure at 15 mg/kg, iv; assay type: functional; how it was run: as §3
[26] = system: Rattus norvegicus; experiment: Vasorelaxation activity in SHR rat assessed as reduction of methoxamine-induced mean arterial blood pressure at 5 mg/kg, iv after 20 mins; assay type: functional
[27] = system: Rattus norvegicus; experiment: Inhibition of noradrenaline release in adrenalectomized anesthetized SHR rat plasma at 1 mg/kg, iv after 20 mins; assay type: functional; how it was run: as §2
[28] = system: Rattus norvegicus; experiment: Antihypertensive activity in adrenalectomized anesthetized SHR rat assessed as reduction of mean blood pressure at 15 mg/kg, iv; assay type: functional; how it was run: as §3

O=C(OC[C@H]1O[C@@H](O)[C@H](O)[C@@H](O)[C@@H]1O)c1cc(O)c(O)c(O)c1
Activity [1]: Active | Activity [2]: 17.3 mmHg | Activity [3]: 29.6 mmHg | Activity [4]: Dose-dependent effect | Activity [5]: Active

COc1cc2nc(N3CCN(C(=O)c4ccco4)CC3)nc(N)c2cc1OC [PRAZOSIN]
Activity [6]: 31.4 mmHg

COC(=O)C1=C(C)NC(C)=C(C(=O)OC)C1c1ccccc1[N+](=O)[O-] [NIFEDIPINE]
Activity [7]: 1.49 pmol/mL | Activity [8]: 161.1 mmHg | Activity [9]: 23.6 mmHg | Activity [10]: 2.04 pmol/mL | Activity [11]: 1.76 pmol/mL | Activity [12]: 151.2 mmHg | Activity [13]: 14.3 mmHg | Activity [2]: 10.8 mmHg | Activity [14]: 34.1 mmHg | Activity [15]: 1.12 pmol/mL | Activity [16]: 140.9 mmHg | Activity [17]: 168.4 mmHg | Activity [18]: 143.8 mmHg | Activity [19]: 1.62 pmol/mL | Activity [20]: 1.28 pmol/mL | Activity [21]: 2.37 pmol/mL | Activity [22]: 17.1 mmHg | Activity [23]: 29.8 mmHg | Activity [24]: 132.4 mmHg | Activity [25]: 118.7 mmHg | Activity [26]: 36.3 mmHg | Activity [27]: 2.04 pmol/mL | Activity [28]: 110.4 mmHg
